As usually defined, the ΔTm is the change in melting temperature against a reference sample.

Assay [1] concerns Quadruplex DNA. The experiment in a line: Stabilization of c-Kit1 G4 quadruplex DNA assessed as change in melting temperature at 10 mol.equiv by circular dichroism melting assay. Format: nucleic-acid assay. Summed up: (§1)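 CD melting from 20 to 100 °C at 1 °C/min, monitored at 264 nm (c-Kit1, c-Kit2, c-Myc, Tel23-p), 287 nm (Tel23-h) or 280 nm (hairpin). Ligand was at 10 mol equiv with folded DNA (15 μM G4, 30 μM hairpin). ΔTm is Tm with ligand minus Tm without, from curve fits, averaged over triplicates.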
(In general: CD spectra are sensitive to the conformation of chiral molecules.)

Assay [2] deals with Quadruplex DNA. The experiment in a line: Effect on c-Myc G4 quadruplex DNA architecture at 10 mol.equiv by circular dichroism spectral analysis. Type of assay: nucleic-acid assay. The method in brief:
(§2)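 CD spectra of 15 μM G4s or 30 μM hairpin in 20 mM K phosphate pH 7.0 with 5 mM KCl, after annealing. Recorded at 20 °C over 230–360 nm, three scans averaged, buffer baseline subtracted. Ligand was added at 10 mol equiv to the folded DNA from a 10 mM DMSO stock.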

Assay [3] has as its system Quadruplex DNA. The experiment in a line: Effect on c-Kit1 G4 quadruplex DNA architecture at 10 mol.equiv by circular dichroism spectral analysis. Format: nucleic-acid assay. Summed up: as §2
In assay [4] the test system is Quadruplex DNA. The experiment in a line: Stabilization of parallel Tel23 G4 quadruplex DNA assessed as change in melting temperature at 10 mol.equiv by circular dichroism melting assay. Format: nucleic-acid assay. The method in brief: as §1
For assay [5], the system named is Quadruplex DNA. Nature of the assay: Stabilization of c-Myc G4 quadruplex DNA assessed as change in melting temperature at 10 mol.equiv by circular dichroism melting assay. Type of assay: nucleic-acid assay. The method in brief:
as §1

Assay [6] deals with Quadruplex DNA. Nature of the assay: Stabilization of human Tel23 G4 quadruplex DNA assessed as change in melting temperature at 10 mol.equiv by circular dichroism melting assay. Type of assay: nucleic-acid assay. Summed up: as §1
The nature of assay [7]: Stabilization of hairpin-duplex DNA assessed as change in melting temperature at 10 mol.equiv by circular dichroism melting assay. Summed up:
as §1

Assay [8] has as its system Quadruplex DNA. Nature of the assay: Stabilization of c-Kit2 G4 quadruplex DNA assessed as change in melting temperature at 10 mol.equiv by circular dichroism melting assay. Type of assay: nucleic-acid assay. The method in brief: as §1
Assay [9] in a line: Effect on hairpin-duplex DNA architecture at 10 mol.equiv by circular dichroism spectral analysis. The method in brief:
as §2

Assay [10] concerns Quadruplex DNA. The experiment in a line: Effect on parallel Tel23 G4 quadruplex DNA architecture at 10 mol.equiv by circular dichroism spectral analysis. Format: nucleic-acid assay. Summed up: as §2
In assay [11] the test system is Quadruplex DNA. The experiment in a line: Effect on human Tel23 G4 quadruplex DNA architecture at 10 mol.equiv by circular dichroism spectral analysis. Type of assay: nucleic-acid assay. Summed up:
as §2

For assay [12], the system named is Quadruplex DNA. Nature of the assay: Effect on c-Kit2 G4 quadruplex DNA architecture at 10 mol.equiv by circular dichroism spectral analysis. Type of assay: nucleic-acid assay. The method in brief:
as §2

The subject of assay [13] is Quadruplex DNA. Nature of the assay: Stabilization of G4 quadruplex DNA in human U2OS cells assessed as TRF2 foci per cell at 10 uM incubated for 24 hrs by immunofluorescence microscopy (reference value: 15.8 +/- 2.6%). Type of assay: cell-based.
In assay [14] the test system is Quadruplex DNA. Nature of the assay: Stabilization of G4 quadruplex DNA in human U2OS cells assessed as colocalization of TRF2/[…] foci at 10 uM incubated for 24 hrs by immunofluorescence microscopy (reference value: 18.4 +/- 2.81%). Format: cell-based.
Assay [15] has as its system Quadruplex DNA. Nature of the assay: Stabilization of G4 quadruplex DNA in human U2OS cells assessed as increase in number of G4 foci at 10 uM incubated for 24 hrs by immunofluorescence microscopy. Type of assay: cell-based.

Calls of active or inactive are those of the source. No cut-off for these calls is given here. A value given as a limit tells only on which side of the number the result lay.

Regarding `COc1cc2c(/C=N/NC(=N)N)c(Cl)n(C)c2cc1C`, the result in the assay with Quadruplex DNA [1], with Quadruplex DNA [4], in the assay with Quadruplex DNA [5], in the assay with Quadruplex DNA [6] and in the assay with Quadruplex DNA [8] was Active. In addition, the outcome (in the assay on Quadruplex DNA [2]; with Quadruplex DNA [3]; in assay [9]; in the assay with Quadruplex DNA [10]; in the assay with Quadruplex DNA [11]; with Quadruplex DNA [12]) was inactive. Besides, the thermal shift (ΔTm) in [7] is over 2 °C.

Consider `Cc1cc2c(cc1O)/C(=C\c1cccc(/C=N/NC(=N)N)c1)C(=O)N2`, for which the outcome in the assay on Quadruplex DNA [1], in the assay on Quadruplex DNA [4], in the assay with Quadruplex DNA [5], in the assay with Quadruplex DNA [6] and with Quadruplex DNA [8] was Active. In addition, the result (with Quadruplex DNA [2]; in the assay with Quadruplex DNA [3]; in assay [9]; with Quadruplex DNA [10]; in the assay with Quadruplex DNA [11]; in the assay on Quadruplex DNA [12]) was inactive. Further, in [7], the ΔTm was over 2 °C.

Consider `N=C(N)N/N=C/c1cn(Cc2ccccc2)c2ccccc12`, for which the outcome in the assay on Quadruplex DNA [1], with Quadruplex DNA [4], in the assay with Quadruplex DNA [5], in the assay on Quadruplex DNA [6] and in the assay with Quadruplex DNA [8] was Active. Besides, the result (in the assay on Quadruplex DNA [2]; with Quadruplex DNA [3]; in [9]; in the assay on Quadruplex DNA [10]; in the assay on Quadruplex DNA [11]; with Quadruplex DNA [12]) was inactive. Further, the ΔTm in assay [7] was over 2 °C.

On to `O=C1Nc2ccc(Cl)cc2/C1=C\c1cccc(/C=N/NC2=NCCN2)c1`, for which the outcome with Quadruplex DNA [1], in the assay with Quadruplex DNA [4], with Quadruplex DNA [5], in the assay with Quadruplex DNA [6] and in the assay on Quadruplex DNA [8] was Active. The outcome (with Quadruplex DNA [2]; in the assay on Quadruplex DNA [3]; in assay [9]; in the assay with Quadruplex DNA [10]; with Quadruplex DNA [11]; in the assay on Quadruplex DNA [12]) was inactive. Further, in assay [7], the ΔTm was over 2 °C.

Consider `COc1cc2c(/C=N/NC(=N)N)c[nH]c2cc1C`, for which the result with Quadruplex DNA [1], in the assay on Quadruplex DNA [4], with Quadruplex DNA [5], with Quadruplex DNA [6] and in the assay with Quadruplex DNA [8] was Active. Besides, the outcome (in the assay on Quadruplex DNA [2]; in the assay on Quadruplex DNA [3]; in assay [9]; with Quadruplex DNA [10]; with Quadruplex DNA [11]; in the assay on Quadruplex DNA [12]) was inactive. Besides, the ΔTm in [7] was over 2 °C.

With `O=C1Nc2c(ccc3ccccc23)/C1=C\c1cccc(/C=N/NC2=NCCN2)c1`, the result in the assay with Quadruplex DNA [1], in the assay on Quadruplex DNA [4], in the assay on Quadruplex DNA [5], in the assay with Quadruplex DNA [6] and with Quadruplex DNA [8] was Active. For the same molecule, the result (in the assay with Quadruplex DNA [2]; in the assay with Quadruplex DNA [3]; in assay [9]; in the assay with Quadruplex DNA [10]; in the assay on Quadruplex DNA [11]; in the assay on Quadruplex DNA [12]) was inactive. Also, in assay [7], the ΔTm was over 2 °C.

Turning to `Cc1cc2c(cc1O)/C(=C\c1cccc(/C=N/NC3=NCCN3)c1)C(=O)N2`, the outcome (in the assay on Quadruplex DNA [1]; in the assay on Quadruplex DNA [4]; in the assay on Quadruplex DNA [5]; with Quadruplex DNA [6]; in [7]; in the assay on Quadruplex DNA [8]) was Active. The result (with Quadruplex DNA [2]; in the assay with Quadruplex DNA [3]; in [9]; in the assay on Quadruplex DNA [10]; in the assay with Quadruplex DNA [11]; in the assay with Quadruplex DNA [12]) was inactive.

As to `N=C(N)N/N=C/c1cccc(/C=C2/C(=O)Nc3ccc(Cl)cc32)c1`, the outcome in the assay with Quadruplex DNA [1], with Quadruplex DNA [4], in the assay with Quadruplex DNA [5], in the assay on Quadruplex DNA [6] and in the assay with Quadruplex DNA [8] was Active. Moreover, the outcome (in the assay on Quadruplex DNA [2]; with Quadruplex DNA [3]; in assay [9]; in the assay on Quadruplex DNA [10]; in the assay on Quadruplex DNA [11]; with Quadruplex DNA [12]) was inactive. The ΔTm in assay [7] was over 2 °C.

In the case of `N=C(N)N/N=C/c1cn(C/C=C/c2ccccc2)c2ccccc12`, the outcome (with Quadruplex DNA [1]; in the assay with Quadruplex DNA [4]; in the assay with Quadruplex DNA [5]; in the assay on Quadruplex DNA [6]; in assay [7]; in the assay on Quadruplex DNA [8]) was Active. Besides, the result (with Quadruplex DNA [2]; with Quadruplex DNA [3]; in assay [9]; in the assay on Quadruplex DNA [10]; with Quadruplex DNA [11]; in the assay with Quadruplex DNA [12]) was inactive.

In the case of `Nc1ccn2c(/C=N/NC3=NCCN3)c(-c3ccccc3)nc2n1`, the result with Quadruplex DNA [1], in the assay with Quadruplex DNA [4], in the assay with Quadruplex DNA [5], in the assay with Quadruplex DNA [6] and in the assay with Quadruplex DNA [8] was Active. Moreover, the outcome (in the assay on Quadruplex DNA [2]; in the assay on Quadruplex DNA [3]; in assay [9]; in the assay with Quadruplex DNA [10]; with Quadruplex DNA [11]; with Quadruplex DNA [12]) was inactive. The ΔTm in assay [7] is over 2 °C.

In the case of `N=C(N)N/N=C/c1c(Cl)n(C/C=C/c2ccccc2)c2ccccc12`, the result (in the assay with Quadruplex DNA [1]; in the assay on Quadruplex DNA [4]; in the assay with Quadruplex DNA [5]; in the assay with Quadruplex DNA [6]; in [7]; in the assay with Quadruplex DNA [8]) was Active. Also, the result (in the assay on Quadruplex DNA [2]; in the assay with Quadruplex DNA [3]; in [9]; in the assay with Quadruplex DNA [10]; with Quadruplex DNA [11]; with Quadruplex DNA [12]) was inactive.

`N=C(N)N/N=C/c1cccc(/C=C2/C(=O)Nc3c2ccc2ccccc32)c1`: the outcome with Quadruplex DNA [1], in the assay with Quadruplex DNA [4], in the assay on Quadruplex DNA [5], with Quadruplex DNA [6] and with Quadruplex DNA [8] was Active. In addition, the outcome (with Quadruplex DNA [2]; in the assay with Quadruplex DNA [3]; in assay [9]; in the assay on Quadruplex DNA [10]; with Quadruplex DNA [11]; in the assay with Quadruplex DNA [12]) was inactive. Moreover, the ΔTm in assay [7] was over 2 °C.

In the case of `COc1cc2c(/C=N/NC(=N)N)c(Cl)[nH]c2cc1C`, the result in the assay on Quadruplex DNA [1], in the assay with Quadruplex DNA [4], in the assay with Quadruplex DNA [5], in the assay with Quadruplex DNA [6] and with Quadruplex DNA [8] was Active. Also, the outcome (with Quadruplex DNA [2]; with Quadruplex DNA [3]; in assay [9]; in the assay with Quadruplex DNA [10]; in the assay on Quadruplex DNA [11]; in the assay with Quadruplex DNA [12]) was inactive. In addition, the ΔTm in [7] was over 2 °C.

In the case of `CN(C)c1ccc(Nc2c3ccc(NC(=O)CCN4CCCC4)cc3nc3cc(NC(=O)CCN4CCCC4)ccc23)cc1`, the values for the Activity with Quadruplex DNA [13] and in the assay with Quadruplex DNA [14] were 19.1% and 15.2%, respectively. Also, the outcome in the assay with Quadruplex DNA [15] was Active.

(Values after ChEMBL document CHEMBL4402581, “Monohydrazone Based G-Quadruplex Selective Ligands Induce DNA Damage and Genome Instability in Human Cancer Cells” (J Med Chem, 2020).)
